This is an account of results in PubChem BioAssay AID493239 (Broad Institute, 2011).

Values joined by “and” are separate entries in the source; they are usually repeats but may differ in a detail not shown here. Equal entries are not always repeated. Active and inactive are the calls of the source.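 The calls were made as follows: active = fitted curve crosses 40% activation at or below the top valid dose tested for that sample; inconclusive = flat fit between 30 and 70% activation, or poor fit; inactive = the rest, including activity in the opposite direction.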

Test system in one experiment: not listed separately
Description: activators of HIF1alpha nuclear translocation – imaging, U2OS, high content, dry powder, set 3, orthogonal assay for HIF pathway activator project, dose response (AID 493239). The following applies: U2OS GFP-HIF1alpha nuclear intensity imaging; at 38 µM (top of the series). An outline of the steps:
(§1)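 Material: human osteosarcoma U2OS cells expressing GFP-HIF1alpha fusion; amount: 2,000 cells/well; compound: 8 concentrations, 3-fold steps; incubation: cells plated one day before dosing, compound exposure 24 h at 37 °C; measured by: 10X fluorescence microscopy, fixed cells, DAPI nuclear stain; control set: Desferrioxamine as positive control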
In the case of `O=C(c1cc(-c2ccccc2)on1)N1CCN(c2ccncc2)CC1`, the activation was 14% (inactive).

`Cc1ccccc1CNC(=O)c1cc(-c2ccccc2)on1`: the activation is 6.92% (inactive).

As to `O=C(c1cc(-c2ccccc2)on1)N1CCc2cccnc21`, the activation was 0.25% (inactive).

For `O=C(NCCN1CCOCC1)c1cc(-c2ccccc2)on1`, the activation is 248% (inactive).

In the case of `O=C(Nc1nc(-c2ccccc2)cs1)c1cc(-c2ccccc2)on1`, the activation is 0.096% (inactive).

For the compound `O=C(NC1Cc2ccccc2C1)c1cc(-c2ccccc2)on1`, the activation was 7.61% (inactive).

For `Cc1ccc(CNC(=O)c2cc(-c3ccccc3)on2)cc1`, the activation was 0.663% (inactive).

Consider `O=C(Nc1cnc2ccccc2c1)c1cc(-c2ccccc2)on1`, for which the activation was 8.34% (inactive).

Take `O=C(Nc1ncc(-c2ccccc2)o1)c1cc(-c2ccccc2)on1`: the activation was 4.26% (inactive).

Take `Cc1cccc(NC(=O)c2cc(-c3ccccc3)on2)n1`: the activation was 7.71% (inactive).

In the case of `O=C(Nc1nnc(-c2ccccc2)s1)c1cc(-c2ccccc2)on1`, the activation is -0.414% (inactive).

`Oc1ccc(CN2CCC(Cc3ccccc3)CC2)c2cccnc12`: the activation is 592% (inactive).

Turning to `O=C(Nc1ccc2ccccc2n1)c1cc(-c2ccccc2)on1`, the activation was 0.342% (inactive).

Regarding `Cn1c(NC(=O)c2cc(-c3ccccc3)on2)nc2ccccc21`, the activation was -0.603% (inactive).

Turning to `O=C(c1cc(-c2ccccc2)on1)N1CCC(CO)CC1`, the activation is 8.11% (inactive).

Consider `O=C(c1cc(-c2ccccc2)on1)N1CCC(N2CCOCC2)CC1`, for which the activation was -3.94% (inactive).

In the case of `O=C(c1cc(-c2ccccc2)on1)N1CCC(N2CCCC2)CC1`, the activation is 5.78% (inactive).

Regarding `CN1CCN(C(=O)c2cc(-c3ccccc3)on2)CC1`, the activation was -3.79% (inactive).

In the case of `Cc1cccc(CNC(=O)c2cc(-c3ccccc3)on2)c1`, the activation was 12.7% (inactive).

For the compound `O=C(NCc1ccccc1)c1cc(-c2ccccc2)on1`, the activation was -3.06% (inactive).

Consider `COc1ccccc1N1CCN(Cc2ccc(O)c3ncccc23)CC1`, for which the activation is 219% (inactive).

For the next experiment, the system named is U2OS GFP-HIF1alpha nuclear intensity imaging. The description is as above.
Conditions: not given
In outline: as §1
For `Cc1cccc(CNc2nc(-c3ccccn3)nnc2-c2ccccc2)c1`, the AC40 is 1.83 µM.

`c1ccc(-c2nnc(-c3ccccn3)nc2NCC2CCCCC2)cc1`: the AC40 was 1.13 µM.

With `Cc1ccc(CNc2nc(-c3ccccn3)nnc2-c2ccccc2)cc1`, the AC40 is 1.24 µM.

As for `c1ccc(-c2cccc(CNc3nc(-c4ccccn4)nnc3-c3ccccc3)c2)cc1`, the AC40 was 0.407 µM.

Take `Oc1ccc(CN2CCC3CCCCC3C2)c2cccnc12` (configuration not stated): the AC40 was 5.44 µM.

In the case of `COc1ccc(CNc2nc(-c3ccccn3)nnc2-c2ccccc2)cc1`, the AC40 was 1.15 µM.

For the compound `c1ccc(-c2nnc(-c3ccccn3)nc2NCC2CCOCC2)cc1`, the AC40 was 6.43 µM.

Turning to `Clc1cccc(CNc2nc(-c3ccccn3)nnc2-c2ccccc2)c1`, the AC40 was 0.651 µM.

Consider `O=C(NCCCO)c1cc(-c2ccccc2)on1`, for which the AC40 is 5.32 µM.

In the case of `CC(Nc1nc(-c2ccccn2)nnc1-c1ccccc1)c1ccccc1` (configuration not stated), the AC40 was 1.48 µM.

In the case of `O=C(NCCCN1CCOCC1)c1cc(-c2ccccc2)on1`, the AC40 is 14.8 µM.

As for `c1ccc(-c2nnc(-c3ccccn3)nc2NCCCN2CCOCC2)cc1`, the AC40 was 5.94 µM.

Take `Cc1ccc(NC(=O)c2cc(-c3ccccc3)on2)cn1`: the AC40 is > 38 µM (inactive).

With `c1ccc(-c2nnc(-c3ccccn3)nc2NCC2CC2)cc1`, the AC40 was 3.09 µM.

Turning to `c1ccc(-c2ccc(CNc3nc(-c4ccccn4)nnc3-c3ccccc3)cc2)cc1`, the AC40 was 0.487 µM.

With `CN1CCN(c2nc(-c3ccccn3)nnc2-c2ccccc2)CC1`, the AC40 was 8.8 µM.

Regarding `CN(C)c1nc(-c2ccccn2)nnc1-c1ccccc1`, the AC40 is 11.6 µM.

For `C[C@@H](Nc1nc(-c2ccccn2)nnc1-c1ccccc1)c1ccccc1`, the AC40 is 1.87 µM.

Turning to `c1ccc(-c2nnc(-c3ccccn3)nc2NCc2ccccn2)cc1`, the AC40 is 6.35 µM.

In the case of `CC(C)(C)OC(=O)N1CCN(Cc2ccc(O)c3ncccc23)CC1`, the AC40 was > 38 µM (inactive).

Consider `CC(C)(C)CCNC(=O)c1cc(-c2ccccc2)on1`, for which the AC40 was 18 µM.

For `c1ccc(-c2csc(Nc3nc(-c4ccccn4)nnc3-c3ccccc3)n2)cc1`, the AC40 was 0.88 µM.

`O=C(Nc1cn2ccccc2n1)c1cc(-c2ccccc2)on1`: the AC40 is 3.04 µM.

Turning to `O=C(NC1CCc2ccccc2C1)c1cc(-c2ccccc2)on1` (configuration not stated), the AC40 was > 38 µM (inactive).

Consider `c1ccc(-c2nnc(-c3ccccn3)nc2NCc2cccnc2)cc1`, for which the AC40 was 3.21 µM.

For the compound `c1ccc(-c2nnc(-c3ccccn3)nc2Nc2cnc3ccccc3n2)cc1`, the AC40 is 3.16 µM.

For `c1ccc(-c2nnc(Nc3nc(-c4ccccn4)nnc3-c3ccccc3)s2)cc1`, the AC40 is 7.75 µM.

On to `Cn1c(-c2ccccc2)cnc1NC(=O)c1cc(-c2ccccc2)on1`, for which the AC40 was > 38 µM (inactive).

Consider `Oc1ccc(CNC2Cc3ccccc3C2)c2cccnc12`, for which the AC40 was 4.22 µM.

Take `c1ccc(-c2nnc(-c3ccccn3)nc2Nc2nc3ccccc3s2)cc1`: the AC40 is 1.26 µM.

As for `CC1CN(Cc2ccc(O)c3ncccc23)CC(C)O1` (configuration not stated), the AC40 is 18.6 µM.

With `c1ccc(CNc2nc(-c3ccccn3)nnc2-c2ccccc2)cc1`, the AC40 was 2.07 µM.

Take `C[C@@H](Nc1nc(-c2ccccn2)nnc1-c1ccccc1)C1CCCCC1`: the AC40 is 0.515 µM.

Regarding `Cc1cccc(Nc2nc(-c3ccccn3)nnc2-c2ccccc2)n1`, the AC40 is 2.98 µM.

In the case of `O=C(NCCCCO)c1cc(-c2ccccc2)on1`, the AC40 is 2.08 µM.

As to `OCC1CCN(Cc2ccc(O)c3ncccc23)CC1`, the AC40 was 4.02 µM.

As to `O=C(NCCN1CCCCC1)c1cc(-c2ccccc2)on1`, the AC40 is > 38 µM (inactive).

For the compound `N#CC1(c2ccccc2)CCN(Cc2ccc(O)c3ncccc23)CC1`, the AC40 was > 38 µM (inactive).

Take `c1ccc(CCNc2nc(-c3ccccn3)nnc2-c2ccccc2)cc1`: the AC40 is 5.72 µM.

In the case of `Cc1ccc(Nc2nc(-c3ccccn3)nnc2-c2ccccc2)cn1`, the AC40 was 9.48 µM.

In the case of `O=C(Nc1nc2ccccc2s1)c1cc(-c2ccccc2)on1`, the AC40 is 20.1 µM.

Turning to `O=C(NCCCn1ccnc1)c1cc(-c2ccccc2)on1`, the AC40 was 5.74 µM.

With `c1ccc(-c2nnc(-c3ccccn3)nc2N2CCN(c3ccncc3)CC2)cc1`, the AC40 is 5.44 µM.

`CC(C)(C)c1ccc(CNc2nc(-c3ccccn3)nnc2-c2ccccc2)cc1`: the AC40 was 0.169 µM.

Take `c1ccc(-c2nnc(-c3ccccn3)nc2N2CCC(c3ccccc3)C2)cc1` (configuration not stated): the AC40 is 0.353 µM.

For the compound `Oc1ccc(CN2CCc3ccccc3C2)c2cccnc12`, the AC40 is 3.58 µM and 20.4 µM.

For the compound `c1ccc(-c2nnc(-c3ccccn3)nc2N2CCC(C3CCCCC3)C2)cc1` (configuration not stated), the AC40 is 0.24 µM.

In the case of `OCC1CCN(c2nc(-c3ccccn3)nnc2-c2ccccc2)CC1`, the AC40 was 13.6 µM.

For the compound `c1ccc(-c2nnc(-c3ccccn3)nc2NCCN2CCOCC2)cc1`, the AC40 was 7.2 µM.

For the compound `Cc1ccc(CNc2nc(-c3ccccn3)nnc2-c2ccccc2)cc1C`, the AC40 was 0.779 µM.

As for `CCCCNC(=O)c1cc(-c2ccccc2)on1`, the AC40 was 5.94 µM.

Consider `O=C(NCC1CCCCC1)c1cc(-c2ccccc2)on1`, for which the AC40 was > 38 µM (inactive).

With `C[C@H](Nc1nc(-c2ccccn2)nnc1-c1ccccc1)C1CCCCC1`, the AC40 is 0.866 µM.

Consider `CN(C)CCNC(=O)c1cc(-c2ccccc2)on1`, for which the AC40 was > 38 µM (inactive).

For the compound `OCCCNc1nc(-c2ccccn2)nnc1-c1ccccc1`, the AC40 is 12.1 µM.

In the case of `COc1cccc(CNc2nc(-c3ccccn3)nnc2-c2ccccc2)c1`, the AC40 is 1.08 µM.

Consider `CC(C)(C)CCNc1nc(-c2ccccn2)nnc1-c1ccccc1`, for which the AC40 was 0.77 µM and 0.585 µM.

On to `Oc1ccc(CNC2CCc3ccccc32)c2cccnc12` (configuration not stated), for which the AC40 was 10.3 µM.

As for `c1ccc(-c2nnc(-c3ccccn3)nc2NCCc2ccccn2)cc1`, the AC40 is 4.57 µM.

`C=CCNc1nc(-c2ccccn2)nnc1-c1ccccc1`: the AC40 was 5.24 µM.

In the case of `Cn1c(-c2ccccc2)cnc1Nc1nc(-c2ccccn2)nnc1-c1ccccc1`, the AC40 is 8.34 µM.

Regarding `O=C(Nc1ncc2ccccc2n1)c1cc(-c2ccccc2)on1`, the AC40 is 32.3 µM.

Regarding `O=C(NCC1CC1)c1cc(-c2ccccc2)on1`, the AC40 is 7.97 µM.

For the compound `Cc1ccccc1CNc1nc(-c2ccccn2)nnc1-c1ccccc1`, the AC40 is 1.14 µM.

In the case of `c1ccc(-c2nnc(-c3ccccn3)nc2N2CCC(N3CCOCC3)CC2)cc1`, the AC40 was 3.85 µM.

With `c1ccc(-c2cnc(Nc3nc(-c4ccccn4)nnc3-c3ccccc3)s2)cc1`, the AC40 is 9.91 µM.
